Tests used:
Type in all cases: functional
CCRF-CEM = assay: Growth inhibition of human CCRF-CEM cells after 48 hrs by sulforhodamine B assay
Summary of the method: (§1)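 Five-dose testing against a 60-line human tumor cell panel. GI50 is the drug concentration giving a 50% reduction in net protein increase relative to untreated control cells.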

[1] = Growth inhibition of human HL-60(TB) cells after 48 hrs by sulforhodamine B assay; settings: HL-60, 48 h
Summary of the method: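 Five-dose study across the 60-cell human tumour panel. GI50 is the drug concentration giving a 50% reduction in net protein increase relative to control cells.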

[2] = Growth inhibition of human MOLT4 cells after 48 hrs by sulforhodamine B assay; settings: MOLT-4, 48 h
Summary of the method: (§2)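 Five-dose concentration series run across a panel of 60 human tumour cell lines. GI50 is taken as the drug concentration giving a 50% reduction in net protein increase relative to untreated control cells.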

[3] = Growth inhibition of human RPMI8226 cells after 48 hrs by sulforhodamine B assay; settings: RPMI-8226, 48 h; summary of the method: as §2
SR = assay: Growth inhibition of human SR cells after 48 hrs by sulforhodamine B assay; summary of the method: as §2
A549 = assay: Growth inhibition of human A549/ATCC cells after 48 hrs by sulforhodamine B assay; settings: A549, 48 h; summary of the method: as §1
[4] = Growth inhibition of human HOP62 cells after 48 hrs by sulforhodamine B assay; settings: HOP-62, 48 h; summary of the method: as §1
[5] = Growth inhibition of human HOP92 cells after 48 hrs by sulforhodamine B assay; settings: HOP-92, 48 h; summary of the method: as §1
NCI-H23 = assay: Growth inhibition of human NCI-H23 cells after 48 hrs by sulforhodamine B assay; settings: NCI-H23, 48 h; summary of the method: as §2
NCI-H522 = assay: Growth inhibition of human NCI-H522 cells after 48 hrs by sulforhodamine B assay; settings: NCI-H522, 48 h; summary of the method: as §2
[6] = Growth inhibition of human COLO205 cells after 48 hrs by sulforhodamine B assay; settings: COLO 205, 48 h; summary of the method: as §1
[7] = Growth inhibition of human HCC2998 cells after 48 hrs by sulforhodamine B assay; settings: HCC 2998, 48 h; summary of the method: as §1
[8] = Growth inhibition of human HCT116 cells after 48 hrs by sulforhodamine B assay; settings: HCT-116, 48 h; summary of the method: as §1
[9] = Growth inhibition of human HCT15 cells after 48 hrs by sulforhodamine B assay; settings: HCT-15, 48 h; summary of the method: as §1
HT-29 = assay: Growth inhibition of human HT-29 cells after 48 hrs by sulforhodamine B assay; settings: HT-29, 48 h; summary of the method: as §1
KM12 = assay: Growth inhibition of human KM12 cells after 48 hrs by sulforhodamine B assay; settings: KM12, 48 h; summary of the method: as §1
[10] = Growth inhibition of human SW620 cells after 48 hrs by sulforhodamine B assay; settings: SW-620, 48 h; summary of the method: as §2
[11] = Growth inhibition of human SF268 cells after 48 hrs by sulforhodamine B assay; settings: SF-268, 48 h; summary of the method: as §2
[12] = Growth inhibition of human SF295 cells after 48 hrs by sulforhodamine B assay; settings: SF-295, 48 h; summary of the method: as §2
[13] = Growth inhibition of human SF539 cells after 48 hrs by sulforhodamine B assay; settings: SF-539, 48 h; summary of the method: as §2
[14] = Growth inhibition of human SNB19 cells after 48 hrs by sulforhodamine B assay; settings: SNB-19, 48 h; summary of the method: as §2
[15] = Growth inhibition of human SNB75 cells after 48 hrs by sulforhodamine B assay; settings: SNB-75, 48 h; summary of the method: as §2
U-251 = assay: Growth inhibition of human U251 cells after 48 hrs by sulforhodamine B assay; settings: U-251, 48 h; summary of the method: as §2
[16] = Growth inhibition of human LOXIMVI cells after 48 hrs by sulforhodamine B assay; settings: LOX IMVI; summary of the method: as §1
M14 = assay: Growth inhibition of human M14 cells after 48 hrs by sulforhodamine B assay; settings: M14, 48 h; summary of the method: as §1
MDA-MB-435 = assay: Growth inhibition of human MDA-MB-435 cells after 48 hrs by sulforhodamine B assay; settings: MDA-MB-435, 48 h; summary of the method: as §1
SK-MEL-2 = assay: Growth inhibition of human SK-MEL-2 cells after 48 hrs by sulforhodamine B assay; settings: SK-MEL-2, 48 h; summary of the method: as §2
SK-MEL-28 = assay: Growth inhibition of human SK-MEL-28 cells after 48 hrs by sulforhodamine B assay; settings: SK-MEL-28, 48 h; summary of the method: as §2
SK-MEL-5 = assay: Growth inhibition of human SK-MEL-5 cells after 48 hrs by sulforhodamine B assay; settings: SK-MEL-5, 48 h; summary of the method: as §2
[17] = Growth inhibition of human UACC62 cells after 48 hrs by sulforhodamine B assay; settings: UACC-62, 48 h
Summary of the method: (§3)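 Five-dose testing across the 60-line human tumour cell panel. GI50 is the drug concentration that gives a 50% reduction in net protein increase relative to control cells.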

[18] = Growth inhibition of human IGROV1 cells after 48 hrs by sulforhodamine B assay; settings: IGROV-1, 48 h; summary of the method: as §1
[19] = Growth inhibition of human OVCAR3 cells after 48 hrs by sulforhodamine B assay; settings: OVCAR-3, 48 h; summary of the method: as §2
[20] = Growth inhibition of human OVCAR4 cells after 48 hrs by sulforhodamine B assay; settings: OVCAR-4, 48 h; summary of the method: as §2
[21] = Growth inhibition of human NCI-ADR-RES cells after 48 hrs by sulforhodamine B assay; summary of the method: as §2
[22] = Growth inhibition of human SKOV3 cells after 48 hrs by sulforhodamine B assay; settings: SK-OV-3, 48 h; summary of the method: as §2
786-0 = assay: Growth inhibition of human 786-0 cells after 48 hrs by sulforhodamine B assay; settings: 786-0, 48 h; summary of the method: as §1
A498 = assay: Growth inhibition of human A498 cells after 48 hrs by sulforhodamine B assay; settings: A498, 48 h; summary of the method: as §1
ACHN = assay: Growth inhibition of human ACHN cells after 48 hrs by sulforhodamine B assay; summary of the method: as §1
[23] = Growth inhibition of human Caki1 cells after 48 hrs by sulforhodamine B assay; settings: CAKI-1, 48 h; summary of the method: as §1
[24] = Growth inhibition of human UO31 cells after 48 hrs by sulforhodamine B assay; settings: UO-31, 48 h; summary of the method: as §3
[25] = Growth inhibition of human PC3 cells after 48 hrs by sulforhodamine B assay; settings: PC-3, 48 h; summary of the method: as §2
[26] = Growth inhibition of human DU145 cells after 48 hrs by sulforhodamine B assay; settings: DU-145, 48 h; summary of the method: as §1
MCF7 = assay: Growth inhibition of human MCF7 cells after 48 hrs by sulforhodamine B assay; settings: MCF7, 48 h; summary of the method: as §1
MDA-MB-231 = assay: Growth inhibition of human MDA-MB-231 cells after 48 hrs by sulforhodamine B assay; settings: MDA-MB-231, 48 h; summary of the method: as §1
[27] = Growth inhibition of human Hs 578T cells after 48 hrs by sulforhodamine B assay; summary of the method: as §1
MDA-MB-468 = assay: Growth inhibition of human MDA-MB-468 cells after 48 hrs by sulforhodamine B assay; settings: MDA-MB-468, 48 h; summary of the method: as §1

COc1ccc(/C=C/c2cc(OC)c(OC)c(OC)c2)cc1
GI50 (CCRF-CEM): 2.89 µM
GI50 [1]: 3.14 µM
GI50 [2]: 3.22 µM
GI50 [3]: 6.42 µM
GI50 (SR): 3.93 µM
GI50 (A549): 3.7 µM
GI50 [4]: 3.14 µM
GI50 [5]: 7.23 µM
GI50 (NCI-H23): 3.37 µM
GI50 (NCI-H522): 3.7 µM
GI50 [6]: 2.07 µM
GI50 [7]: 3.59 µM
GI50 [8]: 3.23 µM
GI50 [9]: 2.82 µM
GI50 (HT-29): 2.32 µM
GI50 (KM12): 3.63 µM
GI50 [10]: 2.07 µM
GI50 [11]: 7.59 µM
GI50 [12]: 2.18 µM
GI50 [13]: 2.18 µM
GI50 [14]: 4.85 µM
GI50 [15]: 1.88 µM
GI50 (U-251): 3.07 µM
GI50 [16]: 4.89 µM
GI50 (M14): 2.81 µM
GI50 (MDA-MB-435): 1.04 µM
GI50 (SK-MEL-2): 3.95 µM
GI50 (SK-MEL-28): 3.86 µM
GI50 (SK-MEL-5): 2.5 µM
GI50 [17]: 2.37 µM
GI50 [18]: 5.29 µM
GI50 [19]: 3.45 µM
GI50 [20]: 4 µM
GI50 [21]: 3.01 µM
GI50 [22]: 3.34 µM
GI50 (786-0): 5.42 µM
GI50 (A498): 0.74 µM
GI50 (ACHN): 4.51 µM
GI50 [23]: 3 µM
GI50 [24]: 3.69 µM
GI50 [25]: 3.22 µM
GI50 [26]: 4.23 µM
GI50 (MCF7): 1.66 µM
GI50 (MDA-MB-231): 3.74 µM
GI50 [27]: 3.09 µM
GI50 (MDA-MB-468): 2.22 µM

From ChEMBL document CHEMBL3792365, “Dioxol and dihydrodioxin analogs of 2- and 3-phenylacetonitriles as potent anti-cancer agents with nanomolar activity against a variety of human cancer cells” (2016)
